Reference: ChEMBL document CHEMBL3421547, “Novel myricetin derivatives: Design, synthesis and anticancer activity” (Eur J Med Chem, 2015)

tested on: Bcap37; assay: Cytotoxicity against human Bcap37 cells after 48 hrs by MTT assay; conditions: Bcap37, 48 h

SMILES | IC50
COc1cc(OC)c2c(=O)c(OCCCN3CCCCC3)c(-c3cc(OC)c(OC)c(OC)c3)oc2c1 | 2.96 µM
COc1cc(OC)c2c(=O)c(OCCCCN3CCN(C)CC3)c(-c3cc(OC)c(OC)c(OC)c3)oc2c1 | 4.17 µM
COc1cc(OC)c2c(=O)c(OCC(=O)N/N=C/c3ccc(C)cc3)c(-c3cc(OC)c(OC)c(OC)c3)oc2c1 | 5.17 µM
COc1cc(OC)c2c(=O)c(OCC(=O)N/N=C/c3ccccn3)c(-c3cc(OC)c(OC)c(OC)c3)oc2c1 | 18.8 µM
COc1cc(OC)c2c(=O)c(OCCCCN3CCCCC3)c(-c3cc(OC)c(OC)c(OC)c3)oc2c1 | 2.62 µM
COc1cc(OC)c2c(=O)c(OCCCN3CCOCC3)c(-c3cc(OC)c(OC)c(OC)c3)oc2c1 | 4.68 µM

biological target: Telomerase reverse transcriptase (Homo sapiens, UniProt O14746); assay: Inhibition of telomerase in human MDA-MB-231 cells after 24 hrs by TRAP-PCR-ELISA; type: cell-based; conditions: not given
Sequence (O14746 whole entry): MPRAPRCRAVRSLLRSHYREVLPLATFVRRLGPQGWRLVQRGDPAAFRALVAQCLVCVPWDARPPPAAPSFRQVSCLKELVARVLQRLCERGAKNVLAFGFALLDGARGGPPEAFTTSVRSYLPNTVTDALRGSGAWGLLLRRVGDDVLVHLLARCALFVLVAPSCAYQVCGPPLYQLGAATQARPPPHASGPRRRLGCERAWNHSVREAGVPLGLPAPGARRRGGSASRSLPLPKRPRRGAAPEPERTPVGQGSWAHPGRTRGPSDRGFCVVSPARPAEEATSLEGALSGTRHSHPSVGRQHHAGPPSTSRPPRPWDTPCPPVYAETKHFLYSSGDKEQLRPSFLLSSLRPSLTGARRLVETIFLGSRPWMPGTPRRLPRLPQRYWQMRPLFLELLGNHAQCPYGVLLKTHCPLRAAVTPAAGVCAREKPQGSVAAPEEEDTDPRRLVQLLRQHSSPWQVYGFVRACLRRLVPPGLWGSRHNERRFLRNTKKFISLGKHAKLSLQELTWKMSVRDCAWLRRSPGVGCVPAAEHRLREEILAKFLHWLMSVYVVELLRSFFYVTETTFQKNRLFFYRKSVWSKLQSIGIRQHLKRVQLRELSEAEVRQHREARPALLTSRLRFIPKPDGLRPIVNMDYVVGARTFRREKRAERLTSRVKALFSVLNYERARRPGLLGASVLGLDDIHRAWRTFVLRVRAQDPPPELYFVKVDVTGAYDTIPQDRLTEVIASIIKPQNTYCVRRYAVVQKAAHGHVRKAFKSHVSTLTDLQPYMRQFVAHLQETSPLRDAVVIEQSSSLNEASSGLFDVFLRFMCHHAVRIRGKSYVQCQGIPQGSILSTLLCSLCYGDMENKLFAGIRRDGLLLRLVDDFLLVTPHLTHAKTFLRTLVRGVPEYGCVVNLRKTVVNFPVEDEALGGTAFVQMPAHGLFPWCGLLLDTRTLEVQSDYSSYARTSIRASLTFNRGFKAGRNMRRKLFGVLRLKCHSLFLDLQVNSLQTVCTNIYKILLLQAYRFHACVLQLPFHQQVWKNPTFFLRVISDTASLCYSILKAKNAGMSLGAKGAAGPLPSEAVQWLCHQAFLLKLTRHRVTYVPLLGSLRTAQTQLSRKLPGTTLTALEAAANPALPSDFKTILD
In short: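 MDA-MB-231 cells grown in DMEM with 10% FBS plus penicillin/streptomycin, 5 × 10^4 seeded in T25 flasks and allowed to adhere. Treated 24 h at 60, 20, 6.67, 2.22, 0.74, 0.25 and 0.082, with staurosporine included. Lysed in RIPA 30 min on ice, supernatant taken after 12,000 g spin at 4 °C. Telomerase read by TRAP-PCR-ELISA kit at 490 nm; mean ± SD.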

SMILES | IC50
CCN(CC)CCCCOc1c(-c2cc(OC)c(OC)c(OC)c2)oc2cc(OC)cc(OC)c2c1=O | 40.3 µM
C/C(=C\C(=O)Nc1ccccc1C(=O)O)c1ccc2ccccc2c1 | 0.17 µM
COc1cc(OC)c2c(=O)c(OCCCN3CCCC3)c(-c3cc(OC)c(OC)c(OC)c3)oc2c1 | 28.9 µM
COc1cc(OC)c2c(=O)c(OCCCN3CCCCC3)c(-c3cc(OC)c(OC)c(OC)c3)oc2c1 | 3.07 µM
COc1cc(OC)c2c(=O)c(OCCCCN3CCCCC3)c(-c3cc(OC)c(OC)c(OC)c3)oc2c1 | 2 µM
CC[n+]1c(-c2ccccc2)c2cc(N)ccc2c2ccc(N)cc21 [HOMIDIUM BROMIDE] | 2.33 µM

tested on: MDA-MB-231; assay: Cytotoxicity against human MDA-MB-231 cells after 48 hrs by MTT assay; conditions: MDA-MB-231, 48 h

SMILES | IC50
CCN(CC)CCCCOc1c(-c2cc(OC)c(OC)c(OC)c2)oc2cc(OC)cc(OC)c2c1=O | 13 µM
COc1cc(OC)c2c(=O)c(OCCCN3CCCCC3)c(-c3cc(OC)c(OC)c(OC)c3)oc2c1 | 2.16 µM
COc1cc(OC)c2c(=O)c(OCCCCN3CCN(C)CC3)c(-c3cc(OC)c(OC)c(OC)c3)oc2c1 | 3.87 µM
COc1cc(OC)c2c(=O)c(OCC(=O)N/N=C/c3ccc(C)cc3)c(-c3cc(OC)c(OC)c(OC)c3)oc2c1 | 4.57 µM
COc1cc(OC)c2c(=O)c(OCC(=O)N/N=C/c3ccccn3)c(-c3cc(OC)c(OC)c(OC)c3)oc2c1 | 9.89 µM
COc1cc(OC)c2c(=O)c(OCCCCN3CCCCC3)c(-c3cc(OC)c(OC)c(OC)c3)oc2c1 | 3.03 µM
COc1cc(OC)c2c(=O)c(OCCCN3CCOCC3)c(-c3cc(OC)c(OC)c(OC)c3)oc2c1 | 2.9 µM

tested on: MGC-803; assay: Cytotoxicity against human MGC803 cells after 48 hrs by MTT assay; conditions: MGC-803, 48 h

SMILES | IC50
COc1cc(OC)c2c(=O)c(OCCCN3CCCC3)c(-c3cc(OC)c(OC)c(OC)c3)oc2c1 | 32.1 µM
COc1cc(OC)c2c(=O)c(OCCCN3CCCCC3)c(-c3cc(OC)c(OC)c(OC)c3)oc2c1 | 10 µM
COc1cc(OC)c2c(=O)c(OCCCCN3CCN(C)CC3)c(-c3cc(OC)c(OC)c(OC)c3)oc2c1 | 12.2 µM
COc1cc(OC)c2c(=O)c(OCC(=O)N/N=C/c3ccc(C)cc3)c(-c3cc(OC)c(OC)c(OC)c3)oc2c1 | 3.51 µM
COc1cc(OC)c2c(=O)c(OCC(=O)N/N=C/c3ccccn3)c(-c3cc(OC)c(OC)c(OC)c3)oc2c1 | 15.3 µM
COc1cc(OC)c2c(=O)c(OCCCCN3CCCCC3)c(-c3cc(OC)c(OC)c(OC)c3)oc2c1 | 26.8 µM
COc1cc(OC)c2c(=O)c(OCCCN3CCOCC3)c(-c3cc(OC)c(OC)c(OC)c3)oc2c1 | 21 µM

tested on: SGC-7901; assay: Cytotoxicity against human SGC7901 cells after 48 hrs by MTT assay; conditions: SGC-7901, 48 h

SMILES | IC50
COc1cc(OC)c2c(=O)c(OCCCN3CCCCC3)c(-c3cc(OC)c(OC)c(OC)c3)oc2c1 | 16.5 µM
COc1cc(OC)c2c(=O)c(OCCCCN3CCN(C)CC3)c(-c3cc(OC)c(OC)c(OC)c3)oc2c1 | 6.95 µM
COc1cc(OC)c2c(=O)c(OCC(=O)N/N=C/c3ccc(C)cc3)c(-c3cc(OC)c(OC)c(OC)c3)oc2c1 | 10.1 µM
COc1cc(OC)c2c(=O)c(OCC(=O)N/N=C/c3ccccn3)c(-c3cc(OC)c(OC)c(OC)c3)oc2c1 | 16.2 µM
COc1cc(OC)c2c(=O)c(OCCCCN3CCCCC3)c(-c3cc(OC)c(OC)c(OC)c3)oc2c1 | 6.08 µM
COc1cc(OC)c2c(=O)c(OCCCN3CCOCC3)c(-c3cc(OC)c(OC)c(OC)c3)oc2c1 | 11.2 µM
